Assay [1] relates to Escherichia coli. The experiment in a line: Minimum inhibitory concentration of compound against Escherichia coli delta 120. It is filed as functional.
The test system of assay [2] is Salmonella typhimurium. Nature of the assay: Minimum inhibitory concentration of compound against Salmonella Typhimurium delta 119. To be noted: Salmonella enterica. The assay is classed as functional, Salmonella enterica subsp. enterica serovar Typhimurium.
Assay [3] deals with Klebsiella aerogenes. The experiment in a line: Minimum inhibitory concentration of compound against Enterobacter aerogenes delta 220. It is filed as functional.
The test system of assay [4] is Escherichia coli. The experiment in a line: Antibacterial activity againist Escherichia coli 120 infected NMRI mice after subcutaneous administration. The assay is classed as functional. To be noted: sc. The gist of the method: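 ED50 in NMRI mice infected intraperitoneally with E. coli 120; compound given subcutaneously immediately and 5 h after infection.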
For assay [5], the system named is Proteus mirabilis. Nature of the assay: Minimum inhibitory concentration against Proteus mirabilis delta 89. It is filed as functional.
Assay [6] relates to Klebsiella pneumoniae. The experiment in a line: Minimum inhibitory concentration of compound against Klebsiella pneumoniae delta 217. The assay is classed as functional.
Assay [7] concerns Neisseria gonorrhoeae. Nature of the assay: Minimum inhibitory concentration of compound against Neisseria gonorrhoeae AS 7720. It is filed as functional. A digest of the protocol: (§1)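 Agar dilution on Kellogg agar, 10⁶ colony forming units, incubated 20 h at 36 °C in 5% CO₂; MIC is the lowest concentration giving no visible growth.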
In assay [8] the test system is Escherichia coli. Nature of the assay: Antibacterial activity againist Escherichia coli 120 infected NMRI mice after peroral administration. It is filed as functional. Particulars: po. A digest of the protocol:
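ED50 in NMRI mice infected intraperitoneally with E. coli 120; compound given orally immediately and 5 h after infection.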

In assay [9] the test system is Neisseria gonorrhoeae. Nature of the assay: Minimum inhibitory concentration of compound against Neisseria gonorrhoeae W2. It is filed as functional. A digest of the protocol: as §1

≈ marks a conversion by molar mass, not a printed value.

With `Cc1ccc(S(=O)(=O)N2N=Cc3cc(N4CCCC4)ccc3B2O)cc1`, the MIC in assay [1], in assay [2], in [3], in assay [5] and in [6] was over 50 mg/L in each case. In [4], this molecule came in with an ED50 of over 300 mg/kg.
As for `O=S(=O)(c1cc(Cl)c(Cl)cc1Cl)N1N=Cc2cc(Br)ccc2B1O`, the MIC is over 50 mg/L in assay [1]; 1 mg/L (≈ 2.14 µM) in [7]; over 50 mg/L in assay [2]; over 50 mg/L in assay [3]; 8 mg/L (≈ 17.1 µM) in assay [9]; 6.25 mg/L (≈ 13.3 µM) in assay [5]. Moreover, the MIC in [6] turned out to be 50 mg/L (≈ 107 µM). Besides, the ED50 in [8] is over 300 mg/kg.
On to `CN(C)S(=O)(=O)N1N=Cc2ccccc2B1O`, for which the MIC in [1] was over 50 mg/L; in assay [7], over 8 mg/L; in assay [2], 50 mg/L (≈ 198 µM); in assay [3] it was over 50 mg/L; in assay [9] it was over 8 mg/L; in assay [5], 50 mg/L (≈ 198 µM). The molecule also yielded an MIC in assay [6] of 12.5 mg/L (≈ 49.4 µM). In assay [8], the ED50 was 57 mg/kg.
Turning to `CCCS(=O)(=O)N1N=Cc2cc(Cl)ccc2B1O`, the MIC in assay [1] came out at 10 mg/L (≈ 34.9 µM); in [7] it was 2 mg/L (≈ 6.98 µM); in assay [2], 3.12 mg/L (≈ 10.9 µM); in [3], 25 mg/L (≈ 87.2 µM); in assay [9] it was 2 mg/L (≈ 6.98 µM); in [5] it was 2.5 mg/L (≈ 8.72 µM). The molecule also registered an MIC in [6] of 1.56 mg/L (≈ 5.44 µM). The ED50 in [8] came out at 14 mg/kg.
With `O=S(=O)(c1ccccc1Cl)N1N=Cc2cc(Br)sc2B1O`, the MIC was over 50 mg/L in assay [1]; over 8 mg/L in assay [7]; over 50 mg/L in assay [2]; over 50 mg/L in assay [3]; over 8 mg/L in assay [9]; over 50 mg/L in assay [5]. In [6], the MIC is over 50 mg/L. Moreover, in [8], the ED50 is over 300 mg/kg.
For the molecule `CC(=O)Nc1ccc(S(=O)(=O)N2N=Cc3cc(C)ccc3B2O)c(Cl)c1`, the MIC in assay [1] was 25 mg/L (≈ 63.8 µM); in [7] it was 0.5 mg/L (≈ 1.28 µM); in assay [2], 6.25 mg/L (≈ 16 µM); in assay [3], 25 mg/L (≈ 63.8 µM); in [9], 1 mg/L (≈ 2.55 µM); in assay [5], 1.25 mg/L (≈ 3.19 µM). This molecule also came in with an MIC in assay [6] of 1.25 mg/L (≈ 3.19 µM). The molecule further came in with an ED50 in assay [8] of 16 mg/kg.
In the case of `Cc1ccc(S(=O)(=O)N2N=Cc3ccc(Cl)cc3B2O)cc1`, the MIC in assay [1] was over 50 mg/L; in assay [7], 1 mg/L (≈ 2.99 µM); in assay [2], 12.5 mg/L (≈ 37.4 µM); in assay [3] it was over 50 mg/L; in assay [9], over 8 mg/L; in assay [5], 25 mg/L (≈ 74.7 µM). In addition, the MIC in assay [6] was 12.5 mg/L (≈ 37.4 µM). The same molecule came in with an ED50 in assay [8] of about 50 mg/kg.
Take `CC(=O)Nc1ccc(S(=O)(=O)N2N=Cc3cc(Br)ccc3B2O)c(Cl)c1`: the MIC was determined as 50 mg/L (≈ 110 µM) in [1]; 1 mg/L (≈ 2.19 µM) in assay [7]; 12.5 mg/L (≈ 27.4 µM) in assay [2]; 50 mg/L (≈ 110 µM) in [3]; 2 mg/L (≈ 4.38 µM) in [9]; 1.56 mg/L (≈ 3.42 µM) in assay [5]. For the same molecule, the MIC in assay [6] was determined as 3.12 mg/L (≈ 6.83 µM). This molecule also had an ED50 in [8] of 83 mg/kg.
Take `CCCS(=O)(=O)N1N=Cc2sccc2B1O`: the MIC is 6.25 mg/L (≈ 24.2 µM) in [1]; 8 mg/L (≈ 31 µM) in assay [7]; 3.12 mg/L (≈ 12.1 µM) in assay [2]; 25 mg/L (≈ 96.8 µM) in assay [3]; 8 mg/L (≈ 31 µM) in assay [9]; 25 mg/L (≈ 96.8 µM) in assay [5]. Besides, the MIC in [6] came out at 1.56 mg/L (≈ 6.04 µM). In assay [8], the ED50 turned out to be 28 mg/kg.
With `Cc1ccc(S(=O)(=O)N2N=Cc3oc(Br)cc3B2O)cc1`, the MIC in assay [1] was determined as 12.5 mg/L (≈ 33.9 µM); in assay [7], 2 mg/L (≈ 5.42 µM); in [2], 3.12 mg/L (≈ 8.46 µM); in assay [3], 25 mg/L (≈ 67.7 µM); in assay [9] it was 8 mg/L (≈ 21.7 µM); in assay [5], 3.12 mg/L (≈ 8.46 µM). This molecule also showed an MIC in assay [6] of 3.12 mg/L (≈ 8.46 µM). For the same molecule, the ED50 in assay [8] is about 30 mg/kg.
Take `Cc1ccc(S(=O)(=O)N2N=Cc3cc(C)sc3B2O)c(Cl)c1`: the MIC is 50 mg/L (≈ 141 µM) in assay [1]; 1 mg/L (≈ 2.82 µM) in assay [7]; 6.25 mg/L (≈ 17.6 µM) in assay [2]; 50 mg/L (≈ 141 µM) in assay [3]; 1 mg/L (≈ 2.82 µM) in assay [9]; 1.56 mg/L (≈ 4.4 µM) in assay [5]. The molecule also displayed an MIC in assay [6] of 3.12 mg/L (≈ 8.8 µM). In addition, it took a dose of 25 mg/kg to reach the 50% effect level in assay [8] (ED50).
With `Nc1ccc(S(=O)(=O)N2N=Cc3c(F)cccc3B2O)cc1`, the MIC in assay [1] worked out at 25 mg/L (≈ 78.3 µM); in assay [7], 8 mg/L (≈ 25.1 µM); in [2], 10 mg/L (≈ 31.3 µM); in assay [3], 50 mg/L (≈ 157 µM); in assay [9], 8 mg/L (≈ 25.1 µM); in assay [5] it was 6.25 mg/L (≈ 19.6 µM). Further, in [6], 10 mg/L (≈ 31.3 µM) was the least that counted as inhibitory (MIC). It took a dose of 65 mg/kg to reach the 50% effect level in [8] (ED50).
For the molecule `Cc1ccc(S(=O)(=O)N2N=Cc3cc4c(cc3B2O)-c2ccccc2C4)cc1`, the MIC in assay [1] is over 50 mg/L; in assay [7] it was 2 mg/L (≈ 5.15 µM); in [2] it was over 50 mg/L; in assay [3], over 50 mg/L; in assay [9], 8 mg/L (≈ 20.6 µM); in assay [5] it was 50 mg/L (≈ 129 µM). In assay [6], this molecule returned an MIC of over 50 mg/L. Also, in assay [8], the ED50 is over 600 mg/kg.
For `Nc1ccc(S(=O)(=O)N2N=Cc3cc(Br)ccc3B2O)cc1`, the MIC in assay [1] was 10 mg/L (≈ 26.3 µM); in assay [7], 1 mg/L (≈ 2.63 µM); in [2], 3.12 mg/L (≈ 8.21 µM); in assay [3], 25 mg/L (≈ 65.8 µM); in [9], 2 mg/L (≈ 5.26 µM); in [5], 0.78 mg/L (≈ 2.05 µM). Besides, in assay [6], 1.56 mg/L (≈ 4.1 µM) was the least that counted as inhibitory (MIC). This molecule came in with an ED50 in assay [8] of 16 mg/kg.

The MIC is the least concentration at which growth counts as inhibited. Lower therefore signals greater potency. One may read the ED50 as the dose that gives a 50% effect, or the effect in half of the subjects. High values mean weaker potency, low ones greater potency.
